Assay results reported in ChEMBL document CHEMBL1132482, “Discovery of a series of cyclohexylethylamine-containing protein farnesyltransferase inhibitors exhibiting potent cellular activity” (J Med Chem, 1999).

Columns and labels:
[1] = molecular target: Protein farnesyltransferase (Rattus norvegicus, UniProt Q02293+Q04631); assay: In vitro inhibitory activity against Farnesyltransferase (FTase); type: protein-complex assay
Method in brief: (§1)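 Compounds were generally tested once, with some tested at n = 2, 4 or 8. Enzyme values are IC50 and cellular values are EC50 (nM). Stated assay reliability is ±50% for the in vitro assay and ±50–100% for the cellular assay. A 3-fold difference is treated as significant.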

[2] = organism: Rattus norvegicus; assay: Inhibitory activity against whole cell Ras prenylation; type: functional; method in brief: as §1
[3] = organism: Rattus norvegicus; assay: Inhibitory activity against whole cell Ras prenylation at a concentration of 1000 nM; type: functional
[4] = organism: Rattus norvegicus; assay: Inhibitory activity against whole cell Ras prenylation at a concentration of 300 nM; type: functional
[5] = organism: Rattus norvegicus; assay: Inhibitory activity against whole cell Ras prenylation at a concentration of 50 nM; type: functional

Compound	IC50 [1] [nM]	EC50 [2] [nM]	inhibition at 1 µM [3] [%]	inhibition at 0.3 µM [4] [%]	inhibition at 0.05 µM [5] [%]
CSCC[C@H](NC(=O)c1ccc(CNCCC2CCCCC2)cc1-c1ccccc1C)C(=O)O	0.17	200	–	–	–
CSCC[C@H](NC(=O)c1ccc(CN(C)CCC2CCCCC2)cc1-c1ccccc1C)C(=O)O	0.87	12	–	–	–
CSCC[C@H](NC(=O)c1ccc(CN[C@H](CSc2ccccc2)CC2CCCCC2)cc1-c1ccccc1C)C(=O)O	0.2	12	–	–	–
CCCC[C@H](CC1CCCCC1)NCc1ccc(C(=O)N[C@@H](CCSC)C(=O)O)c(-c2ccccc2C)c1	0.46	4.3	–	–	–
CSCC[C@H](NC(=O)c1ccc(CN[C@H](C)CC2CCCCC2)cc1-c1ccccc1C)C(=O)O	0.7	> 1000	–	–	–
CSCC[C@H](NC(=O)c1ccc(CN[C@H](/C=C/CC(C)C)CC2CCCCC2)cc1-c1ccccc1C)C(=O)O	0.22	–	–	–	–
CCS(=O)(=O)C[C@H](CC1CCCCC1)NCc1ccc(C(=O)N[C@@H](CCS(C)(=O)=O)C(=O)O)c(-c2ccccc2C)c1	1.2	–	63	–	–
CSCC[C@H](NC(=O)c1ccc(CN(CCC2CCCCC2)C(C)=O)cc1-c1ccccc1C)C(=O)O	2.9	> 1000	–	–	–
CC[C@H](CC1CCCCC1)NCc1ccc(C(=O)N[C@@H](CCSC)C(=O)O)c(-c2ccccc2C)c1	0.7	> 1000	–	–	–
CSCC[C@H](NC(=O)c1ccc(CN[C@H](CO)CC2CCCCC2)cc1-c1ccccc1C)C(=O)O	0.16	190	–	–	–
CSCC[C@H](NC(=O)c1ccc(CN[C@H](CSC2CCCCC2)CC2CCCCC2)cc1-c1ccccc1C)C(=O)O	0.41	–	80	–	–
CSCC[C@H](NC(=O)c1ccc(CN(CCC2CCCCC2)C(=O)c2ccccc2)cc1-c1ccccc1C)C(=O)O	1.1	> 1000	–	–	–
CSCC[C@H](NC(=O)c1ccc(CNC(CC2CCCCC2)CC2CCCCC2)cc1-c1ccccc1C)C(=O)O	0.25	–	75	–	–
CSCC[C@H](NC(=O)c1ccc(CN[C@H](CO)Cc2ccccc2)cc1-c1ccccc1C)C(=O)O	4.6	–	–	–	–
CCSC[C@H](CC1CCCCC1)NCc1ccc(C(=O)N[C@@H](CCSC)C(=O)O)c(-c2ccccc2C)c1	0.2	4.4	–	–	–
CSCC[C@H](NC(=O)c1ccc(CN[C@H](CSc2ccccc2C)CC2CCCCC2)cc1-c1ccccc1C)C(=O)O	0.42	–	77	–	–
CSCC[C@H](NC(=O)c1ccc(CN[C@@H](CO)CC2CCCCC2)cc1-c1ccccc1C)C(=O)O	12	–	–	–	–
CSCC[C@H](NC(=O)c1ccc(CN[C@H](CSC(C)(C)C)CC2CCCCC2)cc1-c1ccccc1C)C(=O)O	0.6	2.8	–	–	–
CSCC[C@H](NC(=O)c1ccc(CN(CCC2CCCCC2)Cc2ccccc2)cc1-c1ccccc1C)C(=O)O	3.5	> 1000	–	–	–
CSCC[C@H](NC(=O)c1ccc(CN[C@H](CO)CC2CCCCC2)cc1-c1ccccc1)C(=O)O	8	–	–	–	–
CCSC[C@H](CC1CCCCC1)NCc1ccc(C(=O)N[C@@H](CCS(C)(=O)=O)C(=O)O)c(-c2ccccc2C)c1	1	–	–	34	–
CSCC[C@H](NC(=O)c1ccc(CN[C@H](CCCC(C)C)CC2CCCCC2)cc1-c1ccccc1C)C(=O)O	0.28	52	–	–	–
CCS(=O)(=O)C[C@H](CC1CCCCC1)NCc1ccc(C(=O)N[C@@H](CCSC)C(=O)O)c(-c2ccccc2C)c1	0.14	–	–	–	59
CSCC[C@H](NC(=O)c1ccc(CN[C@@H](CO)C2CCCCC2)cc1-c1ccccc1C)C(=O)O	10	–	–	–	–
CSCC[C@H](NC(=O)c1ccc(CN[C@H](CO)C2CCCCC2)cc1-c1ccccc1C)C(=O)O	4	–	–	–	–
CSCC[C@H](NC(=O)c1ccc(CN(CCC2CCCCC2)C(=O)OC(C)(C)C)cc1-c1ccccc1C)C(=O)O	0.17	160	–	–	–
COC[C@H](CC1CCCCC1)NCc1ccc(C(=O)N[C@@H](CCSC)C(=O)O)c(-c2ccccc2C)c1	0.66	–	–	47	–
